# Laboratory results reported in ChEMBL document CHEMBL3588826, “Chimeric derivatives of functionalized amino acids and α-aminoamides: compounds with anticonvulsant activity in seizure models and inhibitory actions on central, peripheral, and cardiac isoforms of voltage-gated sodium channels” (Bioorg Med Chem, 2015).
# Active and inactive are the calls of the source. The rule behind the calls is not given here.
# How the values were obtained:
# Mus musculus = experiment: Anticonvulsant activity in ip dosed albino Carworth Farms No. 1 mouse measured at 0.25 hrs by 6Hz (32 mA) psychomotor seizure test; type: functional; conditions: Carworth Farms No. 1, ip
# Procedure, shortened: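 Screened under the NIH anticonvulsant program in male albino Carworth Farms No. 1 mice (ip) and male albino Sprague-Dawley rats (ip or oral). Protection tested by maximal electroshock or 6 Hz (32 mA) psychomotor stimulation.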
# Rattus norvegicus [1] = organism: Rattus norvegicus; experiment: Effect on steady state fast-inactivation of voltage-gated sodium channel in rat embryonic cortical neurons at 10 uM by whole cell patch-clamp electrophysiology
# Procedure, shortened: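 Rat embryonic day 19 cortical neurons, cultured 7–10 days, were whole-cell voltage-clamped at room temperature with 1–2 MΩ electrodes, with compound at 10 μM and 0.1% DMSO as control. Fast inactivation: 500 ms prepulses, then a test pulse. Activation: conductance G = I/(Vm − Vrev). V1/2 and k came from Boltzmann fits to individual cells, averaged (mean ± SEM), 5–7 cells per condition.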
# Rattus norvegicus [2] = experiment: Toxicity in po dosed Sprague-Dawley rat assessed as decrease in thymus weight administered via gavage; type: organism-based; conditions: in vivo
# Procedure, shortened: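 Non-GLP repeated-dose study: female Sprague-Dawley rats given compound by oral gavage once daily for 7 days at 20, 60 and 180 mg/kg/day. Endpoints included weight bearing, gait coordination, respiratory rate, relative organ weights (liver, spleen, thymus), clinical chemistry and gross pathology; NOAEL derived.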
# Rattus norvegicus [3] = experiment: Toxicity in po dosed Sprague-Dawley rat assessed as changes in body weight administered via gavage; type: organism-based; conditions: in vivo
# [4] = molecular target: Sodium channel protein type 1 subunit alpha (Homo sapiens) (UniProt P35498); experiment: Inhibition of human Nav1.1 expressed in HEK293 cells assessed as half-maximal voltage for steady state fast-inactivation at 10 uM by whole cell patch-clamp electrophysiology (reference value: -64.11 +/-3.63 mV); type: cell-based
# [5] = Ratio of drug level in brain to plasma in Sprague-Dawley rat at 5 mg/kg, iv and 20 mg/kg, po measured after 6 hrs; type: ADME, organism-based; conditions: read-out: BPR
# Procedure, shortened: (§1)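 Pharmacokinetics in Sprague-Dawley rats given a single iv dose of 5 mg/kg or an oral dose of 20 mg/kg.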
# CAD [6] = experiment: Inhibition of voltage-gated sodium channel in mouse CAD cells assessed as transition of channels to slow-inactivated state by whole cell patch-clamp electrophysiology; type: cell-based
# Procedure, shortened: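 CAD cells were grown in Ham's F12/DMEM with 10% FBS at 37 °C and 5% CO2, then recorded by whole-cell voltage clamp at room temperature. A concentration range of compound was tested versus 0.1% DMSO. Slow inactivation was measured at −50 and +20 mV, and IC50 was derived from concentration-response curves.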
# [7] = Neurotoxicity in ip dosed albino Carworth Farms No. 1 mouse measured at 0.25 hrs by rotarod test; type: toxicity, organism-based; conditions: in vivo
# [8] = Behavioural toxicity in po dosed albino Sprague-Dawley rat measured at 1 hr; type: organism-based; conditions: in vivo
# CAD [9] = experiment: Frequency-dependent inhibition of voltage-gated sodium channel in mouse CAD cells assessed as decrease in current amplitude at 30 uM by whole cell patch-clamp electrophysiology; type: cell-based
# Procedure, shortened: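 CAD cells, whole-cell voltage clamp at room temperature, with compound at 1, 10 or 30 μM against 0.1% DMSO. Thirty identical test pulses were given at 10 Hz. Current was normalized as peak at pulse N over pulse 1, and the maximal decrement was read at the end of the train. One-way ANOVA with Dunnett's test; 4–10 cells per condition.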
# [10] = molecular target: Sodium channel protein type 9 subunit alpha (Homo sapiens) (UniProt Q15858); experiment: Frequency-dependent inhibition of human Nav1.7 expressed in HEK293 cells assessed as current amplitude at 10 uM by whole cell patch-clamp electrophysiology; type: cell-based
# Procedure, shortened: (§2)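 Stable HEK293 lines expressing hNav1.1, rNav1.3, hNav1.7 or hNav1.5 were recorded by whole-cell voltage clamp at room temperature, with 10 μM compound versus 0.1% DMSO. A 30-pulse train was applied, and the read-out was the fraction of current remaining at the last pulse normalized to the first. Nav1.5 used hyperpolarized protocols.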
# [11] = molecular target: Sodium channel protein type 1 subunit alpha (Homo sapiens) (UniProt P35498); experiment: Frequency-dependent inhibition of human Nav1.1 expressed in HEK293 cells assessed as current amplitude at 10 uM by whole cell patch-clamp electrophysiology; type: cell-based; procedure, shortened: as §2
# [12] = Half life in Sprague-Dawley rat at 5 mg/kg, iv; type: ADME, organism-based; conditions: in vivo; procedure, shortened: as §1
# CAD [13] = experiment: Inhibition of voltage-gated sodium channel in mouse CAD cells assessed as half-maximal voltage for steady state fast-inactivation at 10 uM by whole cell patch-clamp electrophysiology (reference value: -69.1 +/-3.6 mV); type: cell-based
# Procedure, shortened: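 CAD cells, whole-cell voltage clamp at room temperature. Prepulses from −120 to −10 mV in 10 mV steps for 500 ms, then a 0 mV, 20 ms test pulse. V1/2 from single-Boltzmann fits to individual cells, averaged (mean ± SEM). Compared with 0.1% DMSO by Student's t-test.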
# [14] = molecular target: T1, Sodium channel protein type 5 subunit alpha (Homo sapiens, UniProt Q14524); experiment: Frequency-dependent inhibition of human Nav1.5 expressed in HEK293 cells assessed as current amplitude at 10 uM by whole cell patch-clamp electrophysiology; type: cell-based; conditions: hek293, 10 µM; procedure, shortened: as §2
# T1 sequence (Q14524 whole entry): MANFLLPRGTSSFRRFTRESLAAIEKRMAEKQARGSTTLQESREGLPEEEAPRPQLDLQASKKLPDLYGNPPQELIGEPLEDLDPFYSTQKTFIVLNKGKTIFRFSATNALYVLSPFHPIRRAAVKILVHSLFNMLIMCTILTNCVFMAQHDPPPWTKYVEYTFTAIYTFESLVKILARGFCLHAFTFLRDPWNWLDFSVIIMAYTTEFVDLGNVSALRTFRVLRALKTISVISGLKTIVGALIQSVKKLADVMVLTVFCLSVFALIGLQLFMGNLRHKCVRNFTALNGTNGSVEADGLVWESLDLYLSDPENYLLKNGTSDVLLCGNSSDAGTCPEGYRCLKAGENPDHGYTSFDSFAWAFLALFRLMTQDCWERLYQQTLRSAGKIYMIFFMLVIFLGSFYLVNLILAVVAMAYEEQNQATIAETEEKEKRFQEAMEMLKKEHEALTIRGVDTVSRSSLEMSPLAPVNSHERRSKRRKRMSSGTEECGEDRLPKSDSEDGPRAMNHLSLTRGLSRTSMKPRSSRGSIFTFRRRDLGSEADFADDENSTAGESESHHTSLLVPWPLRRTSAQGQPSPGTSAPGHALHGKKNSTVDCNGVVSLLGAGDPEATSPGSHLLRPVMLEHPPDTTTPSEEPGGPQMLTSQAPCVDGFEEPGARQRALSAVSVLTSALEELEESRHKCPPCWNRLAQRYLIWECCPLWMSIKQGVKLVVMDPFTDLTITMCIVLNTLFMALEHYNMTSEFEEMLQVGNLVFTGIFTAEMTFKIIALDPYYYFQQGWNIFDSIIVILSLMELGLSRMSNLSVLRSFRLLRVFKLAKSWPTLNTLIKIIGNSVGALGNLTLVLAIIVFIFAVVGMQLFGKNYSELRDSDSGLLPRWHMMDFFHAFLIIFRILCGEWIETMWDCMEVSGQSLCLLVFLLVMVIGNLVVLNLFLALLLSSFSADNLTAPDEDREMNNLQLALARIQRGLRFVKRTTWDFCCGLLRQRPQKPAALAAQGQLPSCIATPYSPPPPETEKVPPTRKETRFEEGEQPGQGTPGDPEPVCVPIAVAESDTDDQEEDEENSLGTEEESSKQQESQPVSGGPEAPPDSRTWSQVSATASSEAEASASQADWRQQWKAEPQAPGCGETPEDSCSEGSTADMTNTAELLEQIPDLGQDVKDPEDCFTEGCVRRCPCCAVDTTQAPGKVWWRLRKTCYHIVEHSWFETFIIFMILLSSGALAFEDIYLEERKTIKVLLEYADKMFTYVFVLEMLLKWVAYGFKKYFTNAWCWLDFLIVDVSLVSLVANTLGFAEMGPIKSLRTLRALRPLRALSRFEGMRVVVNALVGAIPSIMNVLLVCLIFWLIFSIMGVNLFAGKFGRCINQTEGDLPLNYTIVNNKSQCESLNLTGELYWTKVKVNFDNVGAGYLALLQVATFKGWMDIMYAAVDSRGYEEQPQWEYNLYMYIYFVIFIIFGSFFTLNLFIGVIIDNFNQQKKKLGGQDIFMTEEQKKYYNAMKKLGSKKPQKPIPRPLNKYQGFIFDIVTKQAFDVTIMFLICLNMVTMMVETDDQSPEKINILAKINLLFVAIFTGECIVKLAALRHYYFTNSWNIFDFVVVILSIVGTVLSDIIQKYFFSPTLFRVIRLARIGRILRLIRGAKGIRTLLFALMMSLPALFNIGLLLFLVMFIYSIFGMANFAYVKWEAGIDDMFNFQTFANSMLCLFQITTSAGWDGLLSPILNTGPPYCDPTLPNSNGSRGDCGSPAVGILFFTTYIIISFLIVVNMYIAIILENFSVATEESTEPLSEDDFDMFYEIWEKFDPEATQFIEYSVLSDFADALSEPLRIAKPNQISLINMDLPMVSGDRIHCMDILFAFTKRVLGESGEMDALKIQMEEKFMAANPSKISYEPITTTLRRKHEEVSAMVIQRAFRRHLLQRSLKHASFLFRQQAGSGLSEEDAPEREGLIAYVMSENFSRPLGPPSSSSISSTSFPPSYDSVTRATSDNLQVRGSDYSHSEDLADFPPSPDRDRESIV
# [15] = Inhibition of voltage-gated sodium channel in mouse CAD cells assessed as transition of channels to slow-inactivated state measured at -50 mV by whole cell patch-clamp electrophysiology; type: cell-based
# Procedure, shortened: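 CAD cells were grown in Ham's F12/DMEM with 10% FBS at 37 °C and 5% CO2, with native Na+ currents mostly from Nav1.7. Whole-cell voltage clamp at room temperature across a range of concentrations against 0.1% DMSO. IC50 for induction of slow inactivation was taken from concentration-response curves at −50 mV (also at +20 mV).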
# [16] = molecular target: T1, Sodium channel protein type 5 subunit alpha; experiment: Inhibition of human Nav1.5 expressed in HEK293 cells assessed as half-maximal voltage for steady state fast-inactivation at 10 uM by whole cell patch-clamp electrophysiology (reference value: -96.54 +/-1.64 mV); type: cell-based; conditions: hek293, 10 µM
# [17] = molecular target: Sodium channel protein type 3 subunit alpha (Rattus norvegicus) (UniProt P08104); experiment: Inhibition of rat Nav1.3 expressed in HEK293 cells assessed as half-maximal voltage for steady state activation at 10 uM by whole cell patch-clamp electrophysiology (reference value: -29.62 +/-3.59 mV); type: cell-based
# [18] = molecular target: Sodium channel protein type 1 subunit alpha (Homo sapiens) (UniProt P35498); experiment: Inhibition of human Nav1.1 expressed in HEK293 cells assessed as half-maximal voltage for steady state activation at 10 uM by whole cell patch-clamp electrophysiology (reference value: -24.69 +/-1.52 mV); type: cell-based
# [19] = molecular target: Voltage-gated inwardly rectifying potassium channel KCNH2 (Homo sapiens, UniProt Q12809); experiment: Binding affinity to human ERG at 30 uM by PatchExpress analysis
# Chain of Voltage-gated inwardly rectifying potassium channel KCNH2 (Q12809 whole entry): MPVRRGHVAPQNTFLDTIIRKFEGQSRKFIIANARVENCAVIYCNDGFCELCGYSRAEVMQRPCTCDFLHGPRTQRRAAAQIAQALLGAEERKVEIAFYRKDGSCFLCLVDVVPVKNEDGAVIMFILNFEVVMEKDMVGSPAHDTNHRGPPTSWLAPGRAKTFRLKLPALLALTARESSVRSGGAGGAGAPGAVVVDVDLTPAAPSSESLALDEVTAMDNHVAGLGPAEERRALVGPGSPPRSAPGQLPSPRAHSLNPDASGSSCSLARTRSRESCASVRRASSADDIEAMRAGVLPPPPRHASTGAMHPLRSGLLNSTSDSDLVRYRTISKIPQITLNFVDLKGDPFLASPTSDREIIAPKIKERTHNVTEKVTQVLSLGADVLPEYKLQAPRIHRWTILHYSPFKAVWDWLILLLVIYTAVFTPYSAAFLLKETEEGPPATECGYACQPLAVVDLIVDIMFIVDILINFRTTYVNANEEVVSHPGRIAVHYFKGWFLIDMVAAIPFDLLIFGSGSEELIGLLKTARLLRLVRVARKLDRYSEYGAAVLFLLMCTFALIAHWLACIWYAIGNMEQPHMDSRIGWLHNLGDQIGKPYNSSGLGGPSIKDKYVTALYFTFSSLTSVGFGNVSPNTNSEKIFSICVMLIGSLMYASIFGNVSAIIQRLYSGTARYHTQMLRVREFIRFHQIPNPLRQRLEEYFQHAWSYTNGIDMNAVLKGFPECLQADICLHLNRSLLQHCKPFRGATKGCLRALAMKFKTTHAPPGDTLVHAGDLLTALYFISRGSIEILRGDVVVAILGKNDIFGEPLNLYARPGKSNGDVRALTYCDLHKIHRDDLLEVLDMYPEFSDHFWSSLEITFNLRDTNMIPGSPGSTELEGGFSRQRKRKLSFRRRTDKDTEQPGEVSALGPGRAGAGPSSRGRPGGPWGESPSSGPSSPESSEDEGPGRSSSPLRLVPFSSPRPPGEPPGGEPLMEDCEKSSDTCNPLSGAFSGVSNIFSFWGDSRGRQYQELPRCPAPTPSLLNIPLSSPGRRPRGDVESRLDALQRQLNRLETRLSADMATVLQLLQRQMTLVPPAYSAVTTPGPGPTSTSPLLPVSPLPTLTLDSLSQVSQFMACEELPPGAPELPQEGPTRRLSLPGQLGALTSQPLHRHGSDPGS
# Rattus norvegicus [20] = experiment: Toxicity in po dosed Sprague-Dawley rat assessed as changes in clinical chemistry parameters administered via gavage; type: organism-based; conditions: in vivo
# Procedure, shortened: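 Non-GLP 7-day repeated-dose study in female Sprague-Dawley rats given oral gavage at 20, 60 and 180 mg/kg/day. Endpoints were weight bearing, gait coordination, respiratory rate, relative organ weights, clinical chemistry and gross pathology, with NOAEL determined.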
# Cytochrome P450 3A5 = Cytochrome P450 3A5 (Homo sapiens, UniProt P20815); experiment: Inhibition of human CYP3A5 at 10 uM; type: ADME
# Chain of Cytochrome P450 3A5 (P20815 whole entry): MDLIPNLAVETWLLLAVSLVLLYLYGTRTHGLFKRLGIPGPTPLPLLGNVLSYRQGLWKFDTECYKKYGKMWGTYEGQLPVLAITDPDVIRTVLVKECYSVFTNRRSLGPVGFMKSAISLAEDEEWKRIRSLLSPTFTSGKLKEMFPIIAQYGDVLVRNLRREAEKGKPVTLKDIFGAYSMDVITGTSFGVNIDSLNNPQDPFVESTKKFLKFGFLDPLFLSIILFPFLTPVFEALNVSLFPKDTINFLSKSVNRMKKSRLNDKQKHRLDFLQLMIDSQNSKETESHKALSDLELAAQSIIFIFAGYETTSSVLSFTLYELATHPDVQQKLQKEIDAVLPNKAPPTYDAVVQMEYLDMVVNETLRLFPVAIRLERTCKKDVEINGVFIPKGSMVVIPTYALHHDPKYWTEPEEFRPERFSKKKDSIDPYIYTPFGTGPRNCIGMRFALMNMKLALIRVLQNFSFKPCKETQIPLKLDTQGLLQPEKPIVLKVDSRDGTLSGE
# Procedure, shortened: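 Test compound at 10 μM against a human CYP450 panel (CYP1A2, 2B6, 2C8, 2C9, 2C19, 2D6, 3A4/5). Direct inhibition was measured, and time-dependent inhibition was measured after a 30-min preincubation.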
structure (smiles),measurement,setting,value
COC[C@@H](NC(C)=O)C(=O)NCc1ccc(Oc2cccc(OC(F)(F)F)c2)cc1,ED50,Mus musculus,15 mg/kg
same,Activity,Rattus norvegicus [1],inactive
same,Activity,Rattus norvegicus [2],Toxic
same,Activity,Rattus norvegicus [3],Toxic
same,V1/2,[4],-76.7 mV
same,Kp at 6 h,[5],1.2
same,inhibition,CAD [6],Dose-dependent effect
same,TD50 at 0.25 h,[7],40 mg/kg
same,TD50 at 1 h,[8],240 mg/kg
same,inhibition,CAD [9],44%
same,inhibition,[10],inactive
same,inhibition,[11],inactive
same,half-life,[12],1.75 h
same,V1/2,CAD [13],-84.6 mV
same,inhibition (INH),[14],Not Active
same,IC50,[15],0.7 µM
same,V1/2,[16],-95.36 mV
same,V1/2,[17],-32.5 mV
same,V1/2,[18],-24.4 mV
same,Activity,[19],Not Active
same,Activity,Rattus norvegicus [20],Toxic
same,inhibition (INH),Cytochrome P450 3A5,Not Active
